Data set [1] in a line: Solubility of the compound in DMSO. Format: physicochemical.
The nature of data set [2]: Solubility of the compound in screening media. Format: physicochemical.
The test system of another data set is Mycobacterium ulcerans. Nature of the data set: Antibacterial activity against Mycobacterium ulcerans assessed as bacterial metabolic acativity at 10 ug/ml incubated for 8 days followed by addition of Alamar blue for 3 days by Alamar blue dye based fluorescence analysis. The class given is functional. The note with it: dose 10 µg/ml; time 8 day. An outline of the steps: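 Tested in triplicate. Remaining metabolic activity (%PC) was calculated as blank-corrected fluorescence of each treated well divided by that of the untreated control.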
On the technique in general: Resazurin is reduced to fluorescent resorufin, in cell work by metabolically active cells.

The source of these data is ChEMBL document CHEMBL4732173, “Easily accessed nitroquinolones exhibiting potent and selective anti-tubercular activity” (Eur J Med Chem, 2021).

On to `N#Cc1cccc(Cn2cc(C(=O)NCCOCCO)c(=O)c3cc([N+](=O)[O-])ccc32)c1`, for which the solubility entry is “Insoluble” in data set [1] and “Soluble” in data set [2].

Take `N#Cc1cccc(Cn2cc(C(=O)NCCNCCO)c(=O)c3cc([N+](=O)[O-])ccc32)c1`: the solubility result in data set [1] is “Insoluble”; in data set [2] it was “Soluble”. Moreover, in the data set on Mycobacterium ulcerans, the Activity is given as greater than 90%.

As for `O=C(NO)c1cn(Cc2cccc(Cl)c2)c2ccc([N+](=O)[O-])cc2c1=O`, the figures for the solubility result in data set [1] and in data set [2] were “Insoluble” and “Soluble”, respectively.

Consider `O=C(NCCNCCO)c1cn(Cc2ccc(F)cc2)c2ccc([N+](=O)[O-])cc2c1=O`, for which the solubility entry in data set [1] is listed as “Insoluble”; in data set [2] it was “Soluble”. Besides, in the data set with Mycobacterium ulcerans, the Activity is reported as greater than 90%.

In the case of `O=C(NCCN1CCOCC1)c1cn(Cc2cccc(Cl)c2)c2ccc([N+](=O)[O-])cc2c1=O`, the solubility entry in data set [1] is recorded as “Insoluble”; in data set [2] it was “Soluble”.

Turning to `O=C(NCCOCCO)c1cn(Cc2ccc(F)cc2)c2ccc([N+](=O)[O-])cc2c1=O`, the solubility entry in data set [1] was “Insoluble”; in data set [2], “Soluble”. In the data set on Mycobacterium ulcerans, the Activity is given as greater than 90%.

In the case of `CCOC(=O)c1c[nH]c2c(C(F)(F)F)cc([N+](=O)[O-])cc2c1=O`, the solubility entry was “Insoluble” in data set [1] and “Soluble” in data set [2]. In addition, the Activity in the data set on Mycobacterium ulcerans is listed as greater than 90%.

Take `COCCNC(=O)c1cn(Cc2cccc(Cl)c2)c2ccc([N+](=O)[O-])cc2c1=O`: the solubility result in data set [1] is “Insoluble”; in data set [2], “Soluble”. Further, the Activity with Mycobacterium ulcerans is recorded as greater than 90%.

For `O=C(NCCNCCO)c1cn(Cc2cccc(F)c2)c2ccc([N+](=O)[O-])cc2c1=O`, the solubility result in data set [1] is given as “Insoluble”; in data set [2] it was “Soluble”. Moreover, the Activity in the data set with Mycobacterium ulcerans is listed as greater than 90%.

Take `O=C(NCCN1CCOCC1)c1cn(Cc2cccc(Br)c2)c2ccc([N+](=O)[O-])cc2c1=O`: the solubility result in data set [1] is reported as “Insoluble”; in data set [2], “Soluble”.

On to `N#Cc1cccc(Cn2cc(C(=O)NO)c(=O)c3cc([N+](=O)[O-])ccc32)c1`, for which the solubility result in data set [1] was “Insoluble”; in data set [2], “Soluble”.

On to `COCCNC(=O)c1cn(Cc2cccc(C#N)c2)c2ccc([N+](=O)[O-])cc2c1=O`, for which the solubility result in data set [1] is reported as “Insoluble”; in data set [2], “Soluble”.

For the molecule `O=C(NO)c1cn(Cc2cccc(F)c2)c2ccc([N+](=O)[O-])cc2c1=O`, the solubility result in data set [1] is listed as “Insoluble”; in data set [2], “Soluble”.

In the case of `O=C(NCCN1CCOCC1)c1cn(Cc2cccc(F)c2)c2ccc([N+](=O)[O-])cc2c1=O`, the solubility result in data set [1] is given as “Insoluble”; in data set [2], “Soluble”.

In the case of `N#Cc1cccc(Cn2cc(C(=O)O)c(=O)c3cc([N+](=O)[O-])ccc32)c1`, the solubility entry in data set [1] was “Insoluble”; in data set [2], “Soluble”.

As for `COCCNC(=O)c1cn(Cc2cccc(F)c2)c2ccc([N+](=O)[O-])cc2c1=O`, the solubility result in data set [1] is “Insoluble”; in data set [2], “Soluble”.

In the case of `COCCNC(=O)c1cn(Cc2ccc(F)cc2)c2ccc([N+](=O)[O-])cc2c1=O`, the results for the solubility result in data set [1] and in data set [2] were “Insoluble” and “Soluble”, respectively. In addition, the Activity in the data set with Mycobacterium ulcerans was greater than 90%.

For the molecule `O=C(NO)c1cn(Cc2cccc(Br)c2)c2ccc([N+](=O)[O-])cc2c1=O`, the solubility entry in data set [1] was “Insoluble”; in data set [2], “Soluble”.

In the case of `O=C(NCCOCCO)c1cn(Cc2cccc(Cl)c2)c2ccc([N+](=O)[O-])cc2c1=O`, the results for the solubility entry in data set [1] and in data set [2] were “Insoluble” and “Soluble”, respectively.

Take `O=C(NCCOCCO)c1cn(Cc2cccc(F)c2)c2ccc([N+](=O)[O-])cc2c1=O`: the solubility result is recorded as “Insoluble” in data set [1] and “Soluble” in data set [2].

Take `COCCNC(=O)c1cn(Cc2ccc(C#N)cc2)c2ccc([N+](=O)[O-])cc2c1=O`: the solubility entry is recorded as “Insoluble” in data set [1] and “Soluble” in data set [2].

For `N#Cc1ccc(Cn2cc(C(=O)NCCOCCO)c(=O)c3cc([N+](=O)[O-])ccc32)cc1`, the solubility entry in data set [1] is “Insoluble”; in data set [2], “Soluble”.

For `N#Cc1ccc(Cn2cc(C(=O)NCCNCCO)c(=O)c3cc([N+](=O)[O-])ccc32)cc1`, the values for the solubility result in data set [1] and in data set [2] were “Insoluble” and “Soluble”, respectively.
